Viability and Activity data for one compound are collected here from ChEMBL document CHEMBL3596101, “The Mechanism of Ca(2+) Movement in the Involvement of Baicalein-Induced Cytotoxicity in ZR-75-1 Human Breast Cancer Cells” (J Nat Prod, 2015).

Active and inactive are the calls of the source. No cut-off for these calls is given here.

Data set [1] in a line: Cytotoxicity against human ZR-75-1 cells assessed as cell viability at 50 uM measured 20 mins post intracellular Ca2+ level detection by trypan blue exclusion assay relative to control. The data set is classed as cell-based. The settings on record: read-out: Activity. The gist of the method:
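Fura-2-loaded ZR-75-1 cells were held in the fluorescence cuvette with 50 μM compound. Viability was scored by trypan blue exclusion after 20 min of fluorescence recording.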

Data set [2] concerns ZR-75-1. As to the kind of experiment: Induction of apoptosis in human ZR-75-1 cells assessed as activation of caspase-3 at 20 to 40 uM preincubated for 24 hrs followed by antioxidant N-Acetylcysteine addition by Western immunoblot analysis. It counts as functional, cell-based. The gist of the method: (§1)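 Confluent ZR-75-1 cells (3 × 10^6/dish) treated with 20, 30 or 40 μM compound for 24 h. Where used, 5 μM BAPTA-AM or 5 μM NAC was added before the compound. About 50 μg lysate protein run on 10% SDS-PAGE, transferred to PVDF, probed for cleaved caspase-9/-3 and β-actin, chemiluminescence. Densitometry normalized to β-actin. Three experiments.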

Data set [3] deals with ZR-75-1. As to the kind of experiment: Induction of reactive oxygen species production in human ZR-75-1 cells at 40 uM after 24 hrs by DCFH-DA probe-based flow cytometric analysis (reference value: 3.623%). It counts as functional. The procedure, abridged:
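ZR-75-1 cells treated with 20–40 μM compound for 24 h, with 5 μM BAPTA-AM added first where indicated. Cells suspended at 1 × 10^6/mL, loaded with 10 μM DCFH-DA for 30 min at 37 °C. DCF read by flow cytometry (488 nm excitation, 530/30 nm filter, 10000 cells). % H2O2-positive (M1) after subtracting the baseline without probe. Three experiments.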

Data set [4] concerns ZR-75-1. As to the kind of experiment: Induction of apoptosis in human ZR-75-1 cells assessed as activation of caspase-9 at 20 to 40 uM preincubated for 24 hrs followed by antioxidant N-Acetylcysteine addition by Western immunoblot analysis. The data set is classed as functional, cell-based. The procedure, abridged:
as §1
Background: A western blot detects proteins with antibodies after separation by electrophoresis.

The subject of data set [5] is ZR-75-1. The experiment in a line: Change in endoplasmic reticulum Ca2+ pump inhibitor thapsigargin-induced intracellular Ca2+ increase in human ZR-75-1 cells at 40 uM pretreated with thapsigargin followed by compound addition in presence of Ca2+ free medium. It counts as functional, cell-based. The gist of the method:
(§2)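 ZR-75-1 cells loaded with 2 μM fura-2-AM for 30 min at 25 °C, then suspended in Ca2+-free medium (pH 7.4; 0.3 mM EGTA, 3 mM MgCl2). Stirred cuvette at 25 °C. Thapsigargin (1 μM) or BHQ (50 μM) given before or after 40 μM compound. Excitation 340/380 nm, emission 510 nm, read at 1 s intervals. [Ca2+]i calibrated with Triton X-100/CaCl2 then EGTA.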

Data set [6] relates to ZR-75-1. As to the kind of experiment: Effect on endoplasmic reticulum Ca2+ pump inhibitor BHQ-induced intracellular Ca2+ increase in human ZR-75-1 cells at 40 uM pretreated with BHQ followed by compound addition in presence of Ca2+ free medium. It counts as functional, cell-based. The gist of the method: as §2
In data set [7] the test system is ZR-75-1. As to the kind of experiment: Increase in intracellular Ca2+ level in human ZR-75-1 cells at 40 uM measured every 150 secs by fura-2-AM dye-based spectrofluorophotometric analysis in presence of Ca2+ free medium with PKC inhibitor GF109203X. It counts as functional, cell-based. The gist of the method: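 In Ca2+-free medium, GF109203X (2 μM) was added 1 min before 40 μM compound to fura-2-loaded ZR-75-1 cells in a 25 °C cuvette. Response = net area under curve as % of compound alone. Three experiments.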

As to `O=c1cc(-c2ccccc2)oc2cc(O)c(O)c(O)c12` [BAICALEIN], the viability at 20 min, 50 µM in data set [1] is 95%. Also, the outcome with ZR-75-1 [2], with ZR-75-1 [4], with ZR-75-1 [5], in the data set with ZR-75-1 [6] and with ZR-75-1 [7] was inactive. The Activity with ZR-75-1 [3] turned out to be 43.227%.
